Data: ChEMBL document CHEMBL1130129, “Immunologically specific activation of a cephalosporin derivative of mitomycin C by monoclonal antibody beta-lactamase conjugates” (J Med Chem, 1997)

How the values were obtained:
Assay type in all cases: functional, cell-based
H2987 cell line [1] = assay: Inhibitory activity against H2987, human lung adenocarcinoma cell line in absence of Enterobacter cloacae bL
How it was run: (§1)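 Cells plated at 4000 or 8000/well in IMDM with 10% FBS, left to adhere 18 h at 37 °C, then washed with RPMI/10% FBS. Compound exposure 1 h at 37 °C with no enzyme, followed by IMDM wash and 18 h culture. [3H]thymidine pulse at 1 µCi/well (18 h at 4000 cells/well, 6 h at 8000). IC50 is the concentration giving 50% incorporation versus untreated cells; mean of five experiments.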

H2987 cell line [2] = assay: Inhibitory activity against H2987, human lung adenocarcinoma cell line in presence of Enterobacter cloacae bL
How it was run: (§2)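 Adherent cells (4000 or 8000/well, 18 h, 37 °C, IMDM/10% FBS) washed with RPMI/10% FBS. Exposed 1 h at 37 °C to graded compound concentrations together with purified E. cloacae β-lactamase (10 µg/mL), then washed and cultured 18 h. [3H]thymidine pulse at 1 µCi/well (18 h or 6 h by seeding density). IC50 is 50% incorporation relative to untreated controls; five independent experiments.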

Clone 62 [3] = assay: Inhibitory activity against clone62, a mouse melanoma cell line in presence of Enterobacter cloacae bL; how it was run: as §2
Clone 62 [4] = assay: Inhibitory activity against clone62, a mouse melanoma cell line in absence of Enterobacter cloacae bL; how it was run: as §1

SMILES	IC50 (H2987 cell line [1]) [nM]	IC50 (H2987 cell line [2]) [nM]	IC50 (Clone 62 [3]) [nM]	IC50 (Clone 62 [4]) [nM]
CO[C@@]12[C@H](COC(N)=O)C3=C(C(=O)C(C)=C(NCC4=C(C(=O)O)N5C(=O)[C@@H](NC(=O)Cc6ccccc6)[C@H]5SC4)C3=O)N1C[C@@H]1N[C@@H]12	10400	2800	1400	3500
CO[C@@]12[C@H](COC(N)=O)C3=C(C(=O)C(C)=C(NCC4=C(C(=O)O)N5C(=O)[C@@H](NC(=O)CCCC(=O)O)[C@H]5SC4)C3=O)N1C[C@@H]1N[C@@H]12	26400	1200	3000	30100
CO[C@@]12[C@H](COC(N)=O)C3=C(C(=O)C(C)=C(N)C3=O)N1C[C@@H]1N[C@@H]12 [MITOMYCIN]	1600	–	–	1500
